Assay results as given in ChEMBL document CHEMBL4689842, “EUbOPEN Chemogenomics Library wave 1” (2021).

Tested on: Fibroblast
Experiment: Multiplex assay against human fibroblast
Format: toxicity, cell-based
How it was run: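 With compound added, live cells were imaged on a CQ1 microscope at 37°C and 5% CO2; staining with Hoechst33342, BioTracker Green Microtubule Cytoskeleton Dye, MitoTracker Red and Annexin V Alexa Fluor 680 had been done at seeding. The CellPathfinder machine-learning gating scheme split cells into Hoechst high-intensity objects or normal cells, normal cells into healthy, pyknosed or fragmented nuclei, and pyknosed cells into mitotic or apoptotic. The tubulin, mitochondrial-mass and membrane-permeability phenotypes are per cents of healthy-nucleus cells.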

[1] = 12 h, 1 µM, compound concentration 1 uM, replicate 1
[2] = 12 h, 1 µM, compound concentration 1 uM, replicate 2
[3] = 12 h, 10 µM, compound concentration 10 uM, replicate 1
[4] = 12 h, 10 µM, compound concentration 10 uM, replicate 2
[5] = 24 h, 1 µM, compound concentration 1 uM, replicate 1
[6] = 24 h, 1 µM, compound concentration 1 uM, replicate 2
[7] = 24 h, 10 µM, compound concentration 10 uM, replicate 1
[8] = 24 h, 10 µM, compound concentration 10 uM, replicate 2
[9] = 48 h, 1 µM, compound concentration 1 uM, replicate 1
[10] = 48 h, 1 µM, compound concentration 1 uM, replicate 2
[11] = 48 h, 10 µM, compound concentration 10 uM, replicate 1
[12] = 48 h, 10 µM, compound concentration 10 uM, replicate 2

Q: `O=C1NC(=O)C(c2cnc3ccccn23)=C1c1cn2c3c(cc(F)cc13)CN(C(=O)N1CCCCC1)CC2` [LY-2090314] was tested. Which “Population Apoptotic (%)” value [1] did it give?
A: 60%

Q: And the “Population Fragmented Nuclei (%)” value [1]?
A: 16%

Q: And the “Population Healthy Nuclei (%)” value [1]?
A: 32%

Q: What about the “Population Hoechst High Intensity Objects (%)” value [1] of the same molecule?
A: 11%

Q: And the “Population Membrane Permeable-Phenotype (%)” value [1]?
A: 29%

Q: What about the “Population Mitochondria Different-Phenotype (%)” value [1] of the same molecule?
A: 22%

Q: What about the “Population Mitotic Cells (%)” value [1] of the same molecule?
A: 40%

Q: What about the “Population Normal (%)” value [1] of the same molecule?
A: 88%

Q: What about the “Population Pyknosed Nuclei (%)” value [1] of the same molecule?
A: 51%

Q: And the “Population Tubulin-Different-Phenotype (%)” value [1]?
A: 89%

Q: And the “Total Cell Count” value [1]?
A: 166

Q: And the “Population Apoptotic (%)” value [2]?
A: 80%

Q: What about the “Population Fragmented Nuclei (%)” value [2] of the same molecule?
A: 3%

Q: What about the “Population Healthy Nuclei (%)” value [2] of the same molecule?
A: 87%

Q: What about the “Population Hoechst High Intensity Objects (%)” value [2] of the same molecule?
A: 12%

Q: What about the “Population Membrane Permeable-Phenotype (%)” value [2] of the same molecule?
A: 6%

Q: What about the “Population Mitochondria Different-Phenotype (%)” value [2] of the same molecule?
A: 16%

Q: What about the “Population Mitotic Cells (%)” value [2] of the same molecule?
A: 20%

Q: What about the “Population Normal (%)” value [2] of the same molecule?
A: 87%

Q: And the “Population Pyknosed Nuclei (%)” value [2]?
A: 9%

Q: And the “Population Tubulin-Different-Phenotype (%)” value [2]?
A: 22%

Q: And the “Total Cell Count” value [2]?
A: 85

Q: And the “Population Apoptotic (%)” value [3]?
A: 61%

Q: And the “Population Fragmented Nuclei (%)” value [3]?
A: 23%

Q: And the “Population Healthy Nuclei (%)” value [3]?
A: 31%

Q: And the “Population Hoechst High Intensity Objects (%)” value [3]?
A: 6%

Q: What about the “Population Membrane Permeable-Phenotype (%)” value [3] of the same molecule?
A: 50%

Q: What about the “Population Mitochondria Different-Phenotype (%)” value [3] of the same molecule?
A: 26%

Q: What about the “Population Mitotic Cells (%)” value [3] of the same molecule?
A: 38%

Q: What about the “Population Normal (%)” value [3] of the same molecule?
A: 93%

Q: And the “Population Pyknosed Nuclei (%)” value [3]?
A: 44%

Q: And the “Population Tubulin-Different-Phenotype (%)” value [3]?
A: 86%

Q: And the “Total Cell Count” value [3]?
A: 101

Q: And the “Population Apoptotic (%)” value [4]?
A: 100%

Q: And the “Population Fragmented Nuclei (%)” value [4]?
A: 9%

Q: What about the “Population Healthy Nuclei (%)” value [4] of the same molecule?
A: 74%

Q: What about the “Population Hoechst High Intensity Objects (%)” value [4] of the same molecule?
A: 10%

Q: What about the “Population Membrane Permeable-Phenotype (%)” value [4] of the same molecule?
A: 40%

Q: And the “Population Mitochondria Different-Phenotype (%)” value [4]?
A: 96%

Q: What about the “Population Mitotic Cells (%)” value [4] of the same molecule?
A: 0%

Q: What about the “Population Normal (%)” value [4] of the same molecule?
A: 89%

Q: What about the “Population Pyknosed Nuclei (%)” value [4] of the same molecule?
A: 16%

Q: And the “Population Tubulin-Different-Phenotype (%)” value [4]?
A: 96%

Q: And the “Total Cell Count” value [4]?
A: 63

Q: What about the “Population Apoptotic (%)” value [5] of the same molecule?
A: 64%

Q: And the “Population Fragmented Nuclei (%)” value [5]?
A: 25%

Q: And the “Population Healthy Nuclei (%)” value [5]?
A: 36%

Q: And the “Population Hoechst High Intensity Objects (%)” value [5]?
A: 7%

Q: And the “Population Membrane Permeable-Phenotype (%)” value [5]?
A: 26%

Q: And the “Population Mitochondria Different-Phenotype (%)” value [5]?
A: 17%

Q: What about the “Population Mitotic Cells (%)” value [5] of the same molecule?
A: 35%

Q: And the “Population Normal (%)” value [5]?
A: 92%

Q: What about the “Population Pyknosed Nuclei (%)” value [5] of the same molecule?
A: 38%

Q: And the “Population Tubulin-Different-Phenotype (%)” value [5]?
A: 86%

Q: And the “Total Cell Count” value [5]?
A: 156

Q: And the “Population Apoptotic (%)” value [6]?
A: 80%

Q: And the “Population Fragmented Nuclei (%)” value [6]?
A: 4%

Q: And the “Population Healthy Nuclei (%)” value [6]?
A: 87%

Q: What about the “Population Hoechst High Intensity Objects (%)” value [6] of the same molecule?
A: 13%

Q: What about the “Population Membrane Permeable-Phenotype (%)” value [6] of the same molecule?
A: 7%

Q: What about the “Population Mitochondria Different-Phenotype (%)” value [6] of the same molecule?
A: 22%

Q: And the “Population Mitotic Cells (%)” value [6]?
A: 20%

Q: And the “Population Normal (%)” value [6]?
A: 86%

Q: And the “Population Pyknosed Nuclei (%)” value [6]?
A: 8%

Q: What about the “Population Tubulin-Different-Phenotype (%)” value [6] of the same molecule?
A: 18%

Q: And the “Total Cell Count” value [6]?
A: 82

Q: And the “Population Apoptotic (%)” value [7]?
A: 70%

Q: And the “Population Fragmented Nuclei (%)” value [7]?
A: 24%

Q: What about the “Population Healthy Nuclei (%)” value [7] of the same molecule?
A: 34%

Q: And the “Population Hoechst High Intensity Objects (%)” value [7]?
A: 11%

Q: And the “Population Membrane Permeable-Phenotype (%)” value [7]?
A: 41%

Q: And the “Population Mitochondria Different-Phenotype (%)” value [7]?
A: 58%

Q: What about the “Population Mitotic Cells (%)” value [7] of the same molecule?
A: 29%

Q: What about the “Population Normal (%)” value [7] of the same molecule?
A: 88%

Q: What about the “Population Pyknosed Nuclei (%)” value [7] of the same molecule?
A: 41%

Q: What about the “Population Tubulin-Different-Phenotype (%)” value [7] of the same molecule?
A: 87%

Q: And the “Total Cell Count” value [7]?
A: 102

Q: And the “Population Apoptotic (%)” value [8]?
A: 81%

Q: What about the “Population Fragmented Nuclei (%)” value [8] of the same molecule?
A: 11%

Q: What about the “Population Healthy Nuclei (%)” value [8] of the same molecule?
A: 64%

Q: What about the “Population Hoechst High Intensity Objects (%)” value [8] of the same molecule?
A: 4%

Q: What about the “Population Membrane Permeable-Phenotype (%)” value [8] of the same molecule?
A: 37%

Q: What about the “Population Mitochondria Different-Phenotype (%)” value [8] of the same molecule?
A: 96%

Q: And the “Population Mitotic Cells (%)” value [8]?
A: 18%

Q: What about the “Population Normal (%)” value [8] of the same molecule?
A: 95%

Q: What about the “Population Pyknosed Nuclei (%)” value [8] of the same molecule?
A: 24%

Q: What about the “Population Tubulin-Different-Phenotype (%)” value [8] of the same molecule?
A: 96%

Q: What about the “Total Cell Count” value [8] of the same molecule?
A: 72

Q: What about the “Population Apoptotic (%)” value [9] of the same molecule?
A: 79%

Q: What about the “Population Fragmented Nuclei (%)” value [9] of the same molecule?
A: 36%

Q: What about the “Population Healthy Nuclei (%)” value [9] of the same molecule?
A: 22%

Q: What about the “Population Hoechst High Intensity Objects (%)” value [9] of the same molecule?
A: 6%

Q: And the “Population Membrane Permeable-Phenotype (%)” value [9]?
A: 14%

Q: And the “Population Mitochondria Different-Phenotype (%)” value [9]?
A: 25%

Q: And the “Population Mitotic Cells (%)” value [9]?
A: 20%

Q: And the “Population Normal (%)” value [9]?
A: 93%

Q: What about the “Population Pyknosed Nuclei (%)” value [9] of the same molecule?
A: 41%

Q: What about the “Population Tubulin-Different-Phenotype (%)” value [9] of the same molecule?
A: 85%

Q: And the “Total Cell Count” value [9]?
A: 127

Q: What about the “Population Apoptotic (%)” value [10] of the same molecule?
A: 75%

Q: And the “Population Fragmented Nuclei (%)” value [10]?
A: 55%

Q: What about the “Population Healthy Nuclei (%)” value [10] of the same molecule?
A: 29%

Q: And the “Population Hoechst High Intensity Objects (%)” value [10]?
A: 8%

Q: What about the “Population Membrane Permeable-Phenotype (%)” value [10] of the same molecule?
A: 26%

Q: What about the “Population Mitochondria Different-Phenotype (%)” value [10] of the same molecule?
A: 26%

Q: What about the “Population Mitotic Cells (%)” value [10] of the same molecule?
A: 25%

Q: What about the “Population Normal (%)” value [10] of the same molecule?
A: 91%

Q: And the “Population Pyknosed Nuclei (%)” value [10]?
A: 15%

Q: And the “Population Tubulin-Different-Phenotype (%)” value [10]?
A: 69%

Q: And the “Total Cell Count” value [10]?
A: 86

Q: What about the “Population Apoptotic (%)” value [11] of the same molecule?
A: 73%

Q: What about the “Population Fragmented Nuclei (%)” value [11] of the same molecule?
A: 28%

Q: What about the “Population Healthy Nuclei (%)” value [11] of the same molecule?
A: 25%

Q: What about the “Population Hoechst High Intensity Objects (%)” value [11] of the same molecule?
A: 15%

Q: And the “Population Membrane Permeable-Phenotype (%)” value [11]?
A: 28%

Q: What about the “Population Mitochondria Different-Phenotype (%)” value [11] of the same molecule?
A: 57%

Q: And the “Population Mitotic Cells (%)” value [11]?
A: 26%

Q: What about the “Population Normal (%)” value [11] of the same molecule?
A: 84%

Q: What about the “Population Pyknosed Nuclei (%)” value [11] of the same molecule?
A: 46%

Q: What about the “Population Tubulin-Different-Phenotype (%)” value [11] of the same molecule?
A: 71%

Q: And the “Total Cell Count” value [11]?
A: 97

Q: What about the “Population Apoptotic (%)” value [12] of the same molecule?
A: 93%

Q: And the “Population Fragmented Nuclei (%)” value [12]?
A: 10%

Q: What about the “Population Healthy Nuclei (%)” value [12] of the same molecule?
A: 61%

Q: And the “Population Hoechst High Intensity Objects (%)” value [12]?
A: 16%

Q: And the “Population Membrane Permeable-Phenotype (%)” value [12]?
A: 5%

Q: What about the “Population Mitochondria Different-Phenotype (%)” value [12] of the same molecule?
A: 85%

Q: What about the “Population Mitotic Cells (%)” value [12] of the same molecule?
A: 6%

Q: And the “Population Normal (%)” value [12]?
A: 83%

Q: What about the “Population Pyknosed Nuclei (%)” value [12] of the same molecule?
A: 27%

Q: What about the “Population Tubulin-Different-Phenotype (%)” value [12] of the same molecule?
A: 85%

Q: What about the “Total Cell Count” value [12] of the same molecule?
A: 66
